Data taken from ChEMBL document CHEMBL4152256, “Structure-activity relationship of new antimalarial 1-aryl-3-susbtituted propanol derivatives: Synthesis, preliminary toxicity profiling, parasite life cycle stage studies, target exploration, and targeted delivery” (Eur J Med Chem, 2018).

Key:
[1] = Genotoxicity in Salmonella typhimurium TA1535 harboring pSK1002 assessed as umu gene induction at 0.125 mg/ml in presence of Sprague-Dawley rat liver S9 fraction after by SOS/umu assay relative to control; type: toxicity, organism-based; settings: salmonella enterica subsp. enterica serovar typhimurium, read-out: FC
[2] = Genotoxicity in Salmonella typhimurium TA1535 harboring pSK1002 assessed as survival at 0.125 mg/ml in presence of Sprague-Dawley rat liver S9 fraction after by SOS/umu assay relative to control; type: toxicity, organism-based; settings: salmonella enterica subsp. enterica serovar typhimurium, read-out: Survival
[3] = Genotoxicity in Salmonella typhimurium TA1535 harboring pSK1002 assessed as survival at 0.004 mg/ml in absence of Sprague-Dawley rat liver S9 fraction after by SOS/umu assay relative to control; type: toxicity, organism-based; settings: salmonella enterica subsp. enterica serovar typhimurium, read-out: Survival
[4] = Cytotoxicity against human HepG2A16 cells by MTT assay; type: cell-based
How it was run: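 MTT viability assay on HepG2-A16 cells, giving CC50 values.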

[5] = Genotoxicity in Salmonella typhimurium TA1535 harboring pSK1002 assessed as survival at 0.016 mg/ml in presence of Sprague-Dawley rat liver S9 fraction after by SOS/umu assay relative to control; type: toxicity, organism-based; settings: salmonella enterica subsp. enterica serovar typhimurium, read-out: Survival
[6] = Genotoxicity in Salmonella typhimurium TA1535 harboring pSK1002 assessed as survival at 0.016 mg/ml in absence of Sprague-Dawley rat liver S9 fraction after by SOS/umu assay relative to control; type: toxicity, organism-based; settings: salmonella enterica subsp. enterica serovar typhimurium, read-out: Survival
[7] = Genotoxicity in Salmonella typhimurium TA1535 harboring pSK1002 assessed as survival at 0.002 mg/ml in absence of Sprague-Dawley rat liver S9 fraction after by SOS/umu assay relative to control; type: toxicity, organism-based; settings: salmonella enterica subsp. enterica serovar typhimurium, read-out: Survival
[8] = Genotoxicity in Salmonella typhimurium TA1535 harboring pSK1002 assessed as umu gene induction at 0.002 mg/ml in absence of Sprague-Dawley rat liver S9 fraction after by SOS/umu assay relative to control; type: toxicity, organism-based; settings: salmonella enterica subsp. enterica serovar typhimurium, read-out: FC
[9] = Genotoxicity in Salmonella typhimurium TA1535 harboring pSK1002 assessed as umu gene induction at 0.002 mg/ml in presence of Sprague-Dawley rat liver S9 fraction after by SOS/umu assay relative to control; type: toxicity, organism-based; settings: salmonella enterica subsp. enterica serovar typhimurium, read-out: FC
[10] = Genotoxicity in Salmonella typhimurium TA1535 harboring pSK1002 assessed as umu gene induction at 0.031 mg/ml in presence of Sprague-Dawley rat liver S9 fraction after by SOS/umu assay relative to control; type: toxicity, organism-based; settings: salmonella enterica subsp. enterica serovar typhimurium, read-out: FC
[11] = Genotoxicity in Salmonella typhimurium TA1535 harboring pSK1002 assessed as survival at 0.125 mg/ml in absence of Sprague-Dawley rat liver S9 fraction after by SOS/umu assay relative to control; type: toxicity, organism-based; settings: salmonella enterica subsp. enterica serovar typhimurium, read-out: Survival
[12] = Genotoxicity in Salmonella typhimurium TA1535 harboring pSK1002 assessed as umu gene induction at 0.063 mg/ml in absence of Sprague-Dawley rat liver S9 fraction after by SOS/umu assay relative to control; type: toxicity, organism-based; settings: salmonella enterica subsp. enterica serovar typhimurium, read-out: FC
[13] = Genotoxicity in Salmonella typhimurium TA1535 harboring pSK1002 assessed as umu gene induction at 0.016 mg/ml in presence of Sprague-Dawley rat liver S9 fraction after by SOS/umu assay relative to control; type: toxicity, organism-based; settings: salmonella enterica subsp. enterica serovar typhimurium, read-out: FC
[14] = Genotoxicity in Salmonella typhimurium TA1535 harboring pSK1002 assessed as survival at 0.002 mg/ml in presence of Sprague-Dawley rat liver S9 fraction after by SOS/umu assay relative to control; type: toxicity, organism-based; settings: salmonella enterica subsp. enterica serovar typhimurium, read-out: Survival
[15] = Genotoxicity in Salmonella typhimurium TA1535 harboring pSK1002 assessed as survival at 0.063 mg/ml in absence of Sprague-Dawley rat liver S9 fraction after by SOS/umu assay relative to control; type: toxicity, organism-based; settings: salmonella enterica subsp. enterica serovar typhimurium, read-out: Survival
[16] = Genotoxicity in Salmonella typhimurium TA1535 harboring pSK1002 assessed as umu gene induction at 0.004 mg/ml in presence of Sprague-Dawley rat liver S9 fraction after by SOS/umu assay relative to control; type: toxicity, organism-based; settings: salmonella enterica subsp. enterica serovar typhimurium, read-out: FC
[17] = Genotoxicity in Salmonella typhimurium TA1535 harboring pSK1002 assessed as umu gene induction at 0.016 mg/ml in absence of Sprague-Dawley rat liver S9 fraction after by SOS/umu assay relative to control; type: toxicity, organism-based; settings: salmonella enterica subsp. enterica serovar typhimurium, read-out: FC
[18] = Genotoxicity in Salmonella typhimurium TA1535 harboring pSK1002 assessed as umu gene induction at 0.008 mg/ml in presence of Sprague-Dawley rat liver S9 fraction after by SOS/umu assay relative to control; type: toxicity, organism-based; settings: salmonella enterica subsp. enterica serovar typhimurium, read-out: FC
[19] = Genotoxicity in Salmonella typhimurium TA1535 harboring pSK1002 assessed as survival at 0.063 mg/ml in presence of Sprague-Dawley rat liver S9 fraction after by SOS/umu assay relative to control; type: toxicity, organism-based; settings: salmonella enterica subsp. enterica serovar typhimurium, read-out: Survival
[20] = Genotoxicity in Salmonella typhimurium TA1535 harboring pSK1002 assessed as survival at 0.004 mg/ml in presence of Sprague-Dawley rat liver S9 fraction after by SOS/umu assay relative to control; type: toxicity, organism-based; settings: salmonella enterica subsp. enterica serovar typhimurium, read-out: Survival
[21] = Genotoxicity in Salmonella typhimurium TA1535 harboring pSK1002 assessed as umu gene induction at 0.125 mg/ml in absence of Sprague-Dawley rat liver S9 fraction after by SOS/umu assay relative to control; type: toxicity, organism-based; settings: salmonella enterica subsp. enterica serovar typhimurium, read-out: FC
[22] = Genotoxicity in Salmonella typhimurium TA1535 harboring pSK1002 assessed as umu gene induction at 0.008 mg/ml in absence of Sprague-Dawley rat liver S9 fraction after by SOS/umu assay relative to control; type: toxicity, organism-based; settings: salmonella enterica subsp. enterica serovar typhimurium, read-out: FC
[23] = Genotoxicity in Salmonella typhimurium TA1535 harboring pSK1002 assessed as umu gene induction at 0.001 mg/ml in presence of Sprague-Dawley rat liver S9 fraction after by SOS/umu assay relative to control; type: toxicity, organism-based; settings: salmonella enterica subsp. enterica serovar typhimurium, read-out: FC
[24] = Genotoxicity in Salmonella typhimurium TA1535 harboring pSK1002 assessed as survival at 0.001 mg/ml in presence of Sprague-Dawley rat liver S9 fraction after by SOS/umu assay relative to control; type: toxicity, organism-based; settings: salmonella enterica subsp. enterica serovar typhimurium, read-out: Survival
[25] = Genotoxicity in Salmonella typhimurium TA1535 harboring pSK1002 assessed as umu gene induction at 0.001 mg/ml in absence of Sprague-Dawley rat liver S9 fraction after by SOS/umu assay relative to control; type: toxicity, organism-based; settings: salmonella enterica subsp. enterica serovar typhimurium, read-out: FC
[26] = Selectivity index, ratio of CC50 for human HepG2A16 cells by MTT assay to IC50 for multidrug-resistant Plasmodium falciparum FCR-3; type: toxicity; settings: for selectivity ratio: HepG2A16 cells, read-out: Ratio CC50/IC50
How it was run: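 HepG2-A16 human hepatoma cells were tested by MTT viability assay to give CC50. Blood-stage activity was measured against the multidrug-resistant P. falciparum FCR-3 strain by [3H]-hypoxanthine incorporation to give IC50. SI = CC50 HepG2 / FCR-3 IC50.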

[27] = Genotoxicity in Salmonella typhimurium TA1535 harboring pSK1002 assessed as umu gene induction at 0.004 mg/ml in absence of Sprague-Dawley rat liver S9 fraction after by SOS/umu assay relative to control; type: toxicity, organism-based; settings: salmonella enterica subsp. enterica serovar typhimurium, read-out: FC
[28] = Genotoxicity in Salmonella typhimurium TA1535 harboring pSK1002 assessed as survival at 0.031 mg/ml in presence of Sprague-Dawley rat liver S9 fraction after by SOS/umu assay relative to control; type: toxicity, organism-based; settings: salmonella enterica subsp. enterica serovar typhimurium, read-out: Survival
[29] = Genotoxicity in Salmonella typhimurium TA1535 harboring pSK1002 assessed as umu gene induction at 0.063 mg/ml in presence of Sprague-Dawley rat liver S9 fraction after by SOS/umu assay relative to control; type: toxicity, organism-based; settings: salmonella enterica subsp. enterica serovar typhimurium, read-out: FC

Row | SMILES | fold induction at 0.125 mg/ml [1] | viability at 0.125 mg/ml [2] | viability at 0.004 mg/ml [3] | viability at 0.016 mg/ml [5] | viability at 0.016 mg/ml [6] | viability at 0.002 mg/ml [7] | fold induction at 0.002 mg/ml [8] | fold induction at 0.002 mg/ml [9] | fold induction at 0.031 mg/ml [10] | viability at 0.125 mg/ml [11] | fold induction at 0.063 mg/ml [12] | fold induction at 0.016 mg/ml [13] | viability at 0.002 mg/ml [14] | viability at 0.063 mg/ml [15] | fold induction at 0.004 mg/ml [16] | fold induction at 0.016 mg/ml [17] | fold induction at 0.008 mg/ml [18] | viability at 0.063 mg/ml [19] | viability at 0.004 mg/ml [20] | fold induction at 0.125 mg/ml [21] | other results
1 | N#Cc1ccc(C(O)CCN2CC=C(c3ccc(F)cc3)CC2)cc1 (stereo not given) | 1 | 108% | 94.7% | 126% | 85.1% | 103% | 0.9 | 1.1 | 0.8 | 87.9% | 1.2 | 0.9 | 97.8% | 82.3% | 0.8 | 1.1 | 1 | 101% | 122% | 1.1 | CC50 ([4]; HepG2A16 cells): 82.4 µM; fold induction at 0.008 mg/ml [22]: 1.1; fold induction at 0.001 mg/ml [23]: 1.1; viability at 0.001 mg/ml [24]: 104%; fold induction at 0.001 mg/ml [25]: 0.9; selectivity ratio [26]: 62; fold induction at 0.004 mg/ml [27]: 0.9; viability at 0.031 mg/ml [28]: 130%; fold induction at 0.063 mg/ml [29]: 1.1
2 | COc1ccccc1C1=CCN(CCC(O)c2ccc(F)cc2)CC1 (stereo not given) | 1 | 88.5% | 104% | 78.9% | 106% | 103% | 1.1 | 1.1 | 1 | 107% | 0.9 | 1.2 | 87.2% | 101% | 1.1 | 1 | 1 | 91% | 82.3% | 1 | CC50 ([4]; HepG2A16 cells): 67 µM; fold induction at 0.008 mg/ml [22]: 1; fold induction at 0.001 mg/ml [23]: 1.2; viability at 0.001 mg/ml [24]: 103%; fold induction at 0.001 mg/ml [25]: 1; selectivity ratio [26]: 51; fold induction at 0.004 mg/ml [27]: 1.1; viability at 0.031 mg/ml [28]: 81.8%; fold induction at 0.063 mg/ml [29]: 0.9
3 | OC(CCN1CCN(c2ccccc2C(F)(F)F)CC1)c1ccc(F)c2ccccc12 (stereo in doubt; 55) | 0.7 | 100% | 52.1% | 73.9% | 94.7% | 51.4% | 0.8 | 0.5 | 0.7 | 167% | 0.2 | 1.1 | 120% | 138% | 0.5 | 0.6 | 0.2 | 90.8% | 108% | 0.3 | CC50 [4]: 27.5 µM; fold induction at 0.008 mg/ml [22]: 0.9; fold induction at 0.001 mg/ml [23]: 0.3; viability at 0.001 mg/ml [24]: 106%; fold induction at 0.001 mg/ml [25]: 0.7; Ratio CC50/IC50 [26]: 183; fold induction at 0.004 mg/ml [27]: 1.1; viability at 0.031 mg/ml [28]: 101%; fold induction at 0.063 mg/ml [29]: 0.8
4 | COc1ccccc1N1CCN(CCC(O)c2ccc(F)c3ccccc23)CC1 (stereo not given) | 0.7 | 84.4% | 66.5% | 92.4% | 63% | 65.2% | 1.5 | 1 | 0.6 | 55.9% | 0.9 | 1 | 102% | 61.5% | 0.8 | 1.3 | 1 | 88.4% | 102% | 0.9 | CC50 ([4]; HepG2A16 cells): 30.4 µM; fold induction at 0.008 mg/ml [22]: 1.3; fold induction at 0.001 mg/ml [23]: 0.9; viability at 0.001 mg/ml [24]: 112%; fold induction at 0.001 mg/ml [25]: 1.3; selectivity ratio [26]: 138; fold induction at 0.004 mg/ml [27]: 1.1; viability at 0.031 mg/ml [28]: 129%; fold induction at 0.063 mg/ml [29]: 0.7
5 | Nc1ccc(N2CCC(NCCC(O)c3ccc(F)c4ccccc34)CC2)c(C(F)(F)F)c1 (stereo not given) | 0.1 | 107% | 38.7% | 32.4% | 28.3% | 150% | 0.7 | 1.4 | 1 | 32.4% | 0.6 | 1.4 | 116% | 27.7% | 1.1 | 0.8 | 1.1 | 55.7% | 116% | 0.4 | CC50 ([4]; HepG2A16 cells): 11 µM; fold induction at 0.008 mg/ml [22]: 1; fold induction at 0.001 mg/ml [23]: 0.6; viability at 0.001 mg/ml [24]: 119%; fold induction at 0.001 mg/ml [25]: 1.1; selectivity ratio [26]: 137; fold induction at 0.004 mg/ml [27]: 0.8; viability at 0.031 mg/ml [28]: 39.1%; fold induction at 0.063 mg/ml [29]: 0.4
